Test [1] is described as follows: Binding affinity to amyloid beta (1 to 40). The procedure, abridged:
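Aβ40 peptide in PBS (pH 7.4), brought to 200 final and shaken gently at 37 °C for 48 h to form fibrils, which were confirmed by ThT assay. Dye fluorescence was measured with the fibrils in PBS, with excitation and emission maxima determined by spectral scans. KD came from nonlinear regression fitting a one-site binding model, from 5 replicate experiments (N = 5).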

Test [2] in a line: Binding to amyloid beta (1 to 40) fibrils assessed as fold increase in compound fluorescence at 30 uM by fluorescence assay relative to control.

Each structure is given as a SMILES string.

Take `CNc1ccc(/C=C/c2ccc(Br)cc2)cc1`: the Kd in test [1] came to 1130 nM. The Ratio in test [2] came to 25.8.

In test [1], `CNc1ccc(-c2nc3ccccc3s2)cc1` came in with an equilibrium dissociation constant (Kd) of 300 nM.

`CNc1ccc(/C=C/c2cccc(OC)c2)cc1` registered a Kd in test [1] of 17900 nM. In addition, in test [2], the Ratio came to 9.3.

In the case of `CN(CCO)c1ccc(/C=C/c2cccc(Br)c2)cc1`, binding in test [1] was put at a Kd of 2890 nM. Further, in test [2], the Ratio was 8.91.

As for `CN(CCO)c1ccc(/C=C/c2ccc(Br)cc2)cc1`, in test [1], the Kd stood at 1840 nM. The Ratio in test [2] turned out to be 15.7.

As for `Cc1ccc2c(c1)sc(-c1ccc(N(C)C)cc1)[n+]2C` [THIOFLAVIN T], the dissociation constant (Kd) in test [1] came to 2300 nM.

By Kd is commonly meant the free concentration of one partner at which half of the binding sites on the other are occupied at equilibrium, for simple one-to-one binding.

The record behind these values is ChEMBL document CHEMBL1275263, “Synthesis and evaluation of stilbene derivatives as a potential imaging agent of amyloid plaques” (Bioorg Med Chem, 2010).
